Measured values taken from the RNAGym collection of RNA variant scans (doi:10.1002/anie.201605470).

B1: Osa-1-4 twister ribozyme (parent)
chain: CCGCCUAACACUGCCAAUGCCGGUCCCAAGCCCGGAUAAAAGUGGAGGGGGCGG

Variants of: B1
Test: self-cleavage, relative activity (ratio to wild type); higher = more cleavage; co-transcriptional
Outline: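 Relative activity is the fraction cleaved divided by that of the wild-type ribozyme. The library came from a DNA template for a 54-nucleotide Oryza sativa twister ribozyme, doped at the 48 positions downstream of the cleavage site with 97 % wild-type base and 1 % of each other base. After 2 h of in vitro transcription at 37 °C with co-transcriptional self-cleavage, the RNA was reverse-transcribed with a template-switching oligonucleotide, amplified by PCR and deep-sequenced, and reads with or without upstream sequence gave the cleavage status.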

Variant | self-cleavage
A38U G13C | 0.03
A38U G13U | 0.03
A38U G13A | 0.11
A38G C27A | 0.16
A38G C27G | 0.09
A38G C27U | 0.18
A39C G42U | 0.05
A39C G42C | 0.09
A39C G42A | 0.1
A39C G34C | 0.2
A39C G34U | 0.42
A39C G34A | 0.63
A38G U37G | 1
A38G U37A | 1
A38G U37C | 1.05
A38G G22A | 1.01
A38G G22C | 0.13
A38G G22U | 0.85
A39C A40U | 0.85
A39C A40G | 0.59
A39C A40C | 0.1
A39C A8G | 0.23
A39C A8U | 0.1
A39C A8C | 0.09

Variant | self-cleavage
A39C G13A | 0.06
A39C G13C | 0.02
A39C G13U | 0.03
A38G A8G | 0.55
A38G A8U | 0.27
A38G A8C | 0.07
A38U G23C | 0.07
A38U G23A | 0.33
A38U G23U | 0.07
A38G C21U | 1.01
A38G C21G | 0.08
A38G C21A | 0.78
A38U U18A | 0.92
A38U U18C | 0.93
A38U U18G | 0.85
A38U C26G | 0.09
A38U C26U | 0.92
A38U C26A | 0.04
A38G | 1.01
A38U | 1.01
A38G C26U | 0.85
A38G C26G | 0.14
A38G C26A | 0.06
A38G U24A | 0.16

Variant | self-cleavage
A38G U24G | 0.03
A38G U24C | 0.32
A38U A8C | 0.09
A38U A8U | 0.25
A38U A8G | 0.52
A39C C14U | 0.11
A39C C14G | 0.05
A39C C14A | 0.08
A38G C52U | 0.95
A38G C52G | 0.96
A38G C52A | 1.02
A38C U43G | 0.34
A38C U43C | 0.38
A38C U43A | 0.88
A38G A40U | 0.32
A38G A40C | 0.07
A38G A40G | 0.6
A38U C33G | 0.05
A38U C33A | 0.1
A38U C33U | 0.79
A39C C31U | 0.53
A39C C31G | 0.08
A39C C31A | 0.04
A39C A46C | 0.04

Variant | self-cleavage
A39C A46U | 0.07
A39C A46G | 0.05
A38U A39U | 0.97
A38U A39C | 0.96
A38U A39G | 0.64
A38G C11A | 0.8
A38G C11U | 0.94
A38G C11G | 0.68
A39C G23A | 0.12
A39C G23U | 0.05
A39C G23C | 0.04
A38G G49C | 0.08
A38G G49A | 0.13
A38G G49U | 0.13
A38G G35A | 0.83
A38G G35U | 0.86
A38G G35C | 0.26
A39C G35A | 0.78
A39C G35C | 0.14
A39C G35U | 0.84
A38G G53C | 0.09
A38G G53A | 0.8
A38G G53U | 0.31
A38U U43G | 0.47

Variant | self-cleavage
A38U U43A | 0.95
A38U U43C | 0.39
A39C C20U | 0.94
A39C C20G | 0.1
A39C C20A | 0.87
A38G C9A | 0.45
A38G C9G | 0.88
A38G C9U | 0.7
A38U G34U | 0.77
A38U G34A | 0.78
A38U G34C | 0.5
A38U U12C | 0.4
A38U U12A | 0.86
A38U U12G | 0.31
A39C C9U | 0.55
A39C C9A | 0.28
A39C C9G | 0.34
A38U U24G | 0.03
A38U U24C | 0.25
A38U U24A | 0.14
A39C C25U | 0.33
A39C C25G | 0.06
A39C C25A | 0.06
A39C C21U | 0.97

Variant | self-cleavage
A39C C21A | 0.22
A39C C21G | 0.08
A38U G50A | 0.64
A38U G50U | 1.01
A38U G50C | 0.99
A38U A40G | 0.64
A38U A40C | 0.06
A38U A40U | 0.55
A38G G23U | 0.1
A38G G23C | 0.08
A38G G23A | 0.47
A39C G30C | 0.04
A39C G30U | 0.03
A39C G30A | 0.04
A38U G44C | 0.96
A38U G44U | 0.89
A38U G44A | 0.92
A38U C9A | 0.42
A38U C9U | 0.74
A38U C9G | 0.84
A39C A7C | 0.06
A39C A7U | 0.06
A39C A7G | 0.12
A38G C25G | 0.11

Variant | self-cleavage
A38G C25U | 0.78
A38G C25A | 0.09
A38G G47U | 0.17
A38G G47A | 0.19
A38G G47C | 0.08
A38U G35C | 0.13
A38U G35U | 0.89
A38U G35A | 0.83
A38U G53C | 0.09
A38U G53A | 0.81
A38U G53U | 0.27
A38G C15G | 0.35
A38G C15A | 0.33
A38G C15U | 0.47
A38U A46G | 0.05
A38U A46U | 0.07
A38U A46C | 0.06
A38U C25A | 0.07
A38U C25G | 0.09
A38U C25U | 0.9
A38U G49A | 0.12
A38U G49U | 0.09
A38U G49C | 0.05
A39C C11A | 0.26

Variant | self-cleavage
A39C C11U | 0.74
A39C C11G | 0.21
A39C G44A | 0.71
A39C C52U | 1.06
A39C C52G | 0.96
A39C C52A | 1
A39C G19C | 0.06
A39C G19A | 0.28
A39C G19U | 0.11
A39C C32G | 0.1
A39C C32U | 0.08
A39C C32A | 0.08
A38U C14G | 0.11
A38U C14U | 0.22
A38U C14A | 0.07
A38G G30C | 0.04
A38G G30U | 0.04
A38G G30A | 0.05
A38G A46G | 0.08
A38G A46C | 0.08
A38G A46U | 0.07
A39C G22A | 0.78
A39C G22C | 0.05
A39C G22U | 0.41

Variant | self-cleavage
A38U G51U | 0.32
A38U G51A | 0.63
A38U G51C | 0.09
A38G U18C | 0.97
A38G U18G | 0.84
A38G U18A | 0.92
A38G G45C | 0.07
A38G G45A | 0.26
A38G G45U | 0.09
A39C C33A | 0.06
A39C C33G | 0.07
A39C C33U | 0.38
A38U G47C | 0.08
A38U G47A | 0.18
A38U G47U | 0.19
A38U C21G | 0.06
A38U C21U | 0.99
A38U C21A | 0.53
A38G C31U | 0.73
A38G C31A | 0.03
A38G C31G | 0.13
A38G U43A | 0.89
A38G U43G | 0.62
A38G U43C | 0.35

Variant | self-cleavage
A38G G48A | 0.11
A38G G48U | 0.07
A38G G48C | 0.1
A39C C26A | 0.04
A39C C26G | 0.07
A39C C26U | 0.35
A38G G42U | 0.12
A38G G42C | 0.23
A38G G42A | 0.7
A38U C11A | 0.78
A38U C11G | 0.59
A38U C11U | 0.97
A38G A41U | 1.01
A38G A41G | 0.75
A38G A41C | 0.98
A38U G48C | 0.08
A38U G48U | 0.08
A38U G48A | 0.1
A38G C14U | 0.13
A38G C14A | 0.07
A38G C14G | 0.13
A38G C20A | 0.9
A38G C20G | 0.19
A38G C20U | 0.98

Variant | self-cleavage
A38G C32G | 0.18
A38G C32U | 0.12
A38G C32A | 0.09
A39C C27U | 0.09
A39C C27A | 0.11
A39C C27G | 0.06
A38U C31U | 0.75
A38U C31A | 0.03
A38U C31G | 0.08
A38G G51C | 0.11
A38G G51A | 0.72
A38G G51U | 0.36
A38G G54U | 0.94
A38G G54A | 0.92
A38G G54C | 0.94
A38U G19C | 0.04
A38U G19U | 0.22
A38U G19A | 0.57
A38G G44U | 0.95
A38G G44A | 0.93
A38G G44C | 0.98
A38U C52A | 1
A38U C52G | 0.98
A38U C52U | 1.01

Variant | self-cleavage
A38G A7C | 0.06
A38G A7U | 0.08
A38G A7G | 0.31
A38G G13U | 0.03
A38G G13C | 0.03
A38G G13A | 0.12
A38U G42C | 0.17
A38U G42A | 0.6
A38U G42U | 0.08
A38U G54A | 0.93
A38U G54C | 0.89
A38U G54U | 0.95
A38U C15G | 0.25
A38U C15A | 0.23
A38U C15U | 0.21
A38U C20G | 0.15
A38U C20A | 0.82
A38U C20U | 0.98
A38G G34U | 0.74
A38G G34C | 0.59
A38G G34A | 0.84
A39C | 0.99
A38U C27G | 0.08
A38U C27U | 0.15

Variant | self-cleavage
A38U C27A | 0.14
A38U G45C | 0.06
A38U G45U | 0.09
A38U G45A | 0.23
A38G C33U | 0.78
A38G C33A | 0.11
A38G C33G | 0.07
A38C U37G | 0.99
A38C U37A | 1.05
A38C U37C | 1
A38U A7G | 0.24
A38U A7C | 0.05
A38U A7U | 0.12
A39C A41C | 0.37
A39C A41U | 0.96
A39C A41G | 0.23
A38G G50A | 0.74
A38G G50C | 1
A38G G50U | 1
A38U G22U | 0.89
A38U G22C | 0.08
A38U G22A | 1
A38U C32A | 0.08
A38U C32U | 0.11

Variant | self-cleavage
A38U C32G | 0.12
A38G U12A | 0.88
A38G U12G | 0.41
A38G U12C | 0.42
A38U U37A | 1.03
A38U U37C | 1.04
A38U U37G | 1.03
A38U A41G | 0.64
A38U A41U | 0.98
A38U A41C | 0.89
A38G A39C | 0.97
A38G A39G | 0.4
A38G A39U | 0.98
A39C C15A | 0.23
A39C C15U | 0.57
A39C C15G | 0.16
A38G G19A | 0.46
A38G G19U | 0.14
A38G G19C | 0.06
A38U G30A | 0.04
A38U G30C | 0.04
A38U G30U | 0.04
